These results are taken from ChEMBL document CHEMBL1145859, “Tethered dimers as NAD synthetase inhibitors with antibacterial activity” (J Med Chem, 2003).

The subject of one assay is Bacillus subtilis. Briefly: Minimum inhibitory concentration required against Bacillus subtilis ATCC 14289. Format: functional. Put shortly:
(§1)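 Broth doubling-dilution MIC run in duplicate series from 50 µg/mL (1% DMSO final). Each tube received 0.01 mL of inoculum from a log-phase culture (5–6 h, 37 °C) adjusted to about 5 × 10^8 CFU/mL. Incubation 20 h at 37 ± 2 °C. MIC is the lowest concentration with no visible growth. Viability, sterility and reference-antibiotic controls included.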

Assay [1] deals with Staphylococcus aureus. In words: Minimum inhibitory concentration required against Staphylococcus aureus ATCC 29213. The format is functional. In outline: as §1
The target of assay [2] is T1, NH(3)-dependent NAD(+) synthetase (Bacillus subtilis (strain 168), UniProt P08164).
T1 sequence (P08164 whole entry): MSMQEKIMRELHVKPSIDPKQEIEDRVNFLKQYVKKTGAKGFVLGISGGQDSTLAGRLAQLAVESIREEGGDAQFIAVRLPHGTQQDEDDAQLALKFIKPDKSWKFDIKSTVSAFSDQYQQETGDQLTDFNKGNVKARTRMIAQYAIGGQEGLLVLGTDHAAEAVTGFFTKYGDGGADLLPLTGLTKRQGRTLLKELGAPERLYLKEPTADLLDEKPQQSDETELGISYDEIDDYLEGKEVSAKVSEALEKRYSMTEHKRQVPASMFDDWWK
Briefly: Inhibitory activity against Bacillus subtilis NAD synthetase. In outline: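 Purified recombinant B. subtilis NAD synthetase (2.0 µg/mL) in coupled assay, pH 8.5: 58.5 mM HEPES, 18.5 mM NH4Cl, 19.5 mM KCl, 9.75 mM MgCl2, 1% EtOH, 0.1 mM NaAD, 0.3% BOG, 40 µg/mL yeast ADH, 0.2 mM ATP, 2.5% DMSO. ATP-started, 10 min, guanidine·HCl stop; NADH read at A340 and fluorescence 460 nm, background-subtracted; IC50 from % inhibition at six concentrations.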

The test system of assay [3] is Salmonella enteritidis. Briefly: Minimum inhibitory concentration required against Salmonella enteritidis ATCC 13076. The format is functional, Salmonella enterica subsp. enterica serovar Enteritidis. Conditions: Salmonella enterica. Put shortly: as §1
A further assay has as its system Pseudomonas aeruginosa. In words: Minimum inhibitory concentration required against Pseudomonas aeruginosa ATCC 27853. The format is functional. In outline: as §1
Assay [4] relates to Staphylococcus aureus. Briefly: Minimum inhibitory concentration required against Staphylococcus aureus ATCC 33592. The format is functional. In outline:
as §1

The subject of assay [5] is Staphylococcus aureus. Briefly: Minimum inhibitory concentration required against Staphylococcus aureus ATCC 33591. Format: functional. Put shortly:
as §1

Assay [6] relates to Staphylococcus aureus. In words: Minimum inhibitory concentration required against Staphylococcus aureus ATCC 33593. Format: functional. In outline:
as §1

The test system of assay [7] is Salmonella enteritidis. In words: microbe, parasite or virus in culture. Conditions: Salmonella enterica, ATCC 13076.

Values after ≈ are worked out from the molar mass of the structure shown.

In the case of `COC(=O)c1cc2cc(OCc3ccccc3)ccc2n1CCCCCCCCCOC(=O)Cc1ccc([N+](C)(C)C)cc1`, the MIC against Bacillus subtilis was 1.5 µM; against Staphylococcus aureus [1] it was 6.2 µM. Also, the IC50 in assay [2] worked out at 18 µM.

`C[N+](C)(C)c1ccc(CC(=O)OCCCCCCn2ccc3cc([N+](=O)[O-])ccc32)cc1`: in [2], half-maximal inhibition (IC50) was put at 84 µM. The compound `C[n+]1cccc(C(=O)OCCn2ccc3cc([N+](=O)[O-])ccc32)c1` registered an IC50 in assay [2] of over 1000 µM. For `COC(=O)c1cc2ccccc2n1CCCCCCCCOC(=O)Cc1ccc([N+](C)(C)C)cc1`, the MIC in the assay with Salmonella enteritidis [3] was over 50 µM; against Bacillus subtilis it was 6.2 µM; against Staphylococcus aureus [1], 3.1 µM; in the assay on Pseudomonas aeruginosa, over 50 µM. In assay [2], it took 14 µM to reach half-maximal inhibition (IC50).

`C[n+]1cccc(C(=O)OCCCCCCn2ccc3cc([N+](=O)[O-])ccc32)c1`: the IC50 in assay [2] came out at 500 µM. Regarding `O=C(OCCCCCCCCn1ccc2cc([N+](=O)[O-])ccc21)c1cccnc1`, in [2], the IC50 was over 1000 µM. The same measure, in the same setting: the result for `COc1ccc2c(ccn2CCCCCCCOC(=O)c2ccc[n+](C)c2)c1` reads 24 µM. In turn, `C[n+]1cccc(C(=O)OCCCCCCCn2ccc3ccccc32)c1` came in with an IC50 in assay [2] of 95 µM. Still for that read-out and setting: under `C[N+](C)(C)c1ccc(CC(=O)OCCCCn2ccc3cc(OCc4ccccc4)ccc32)cc1` stands 84 µM. In the case of `COC(=O)c1cc2ccccc2n1CCCCCCCOC(=O)Cc1ccc([N+](C)(C)C)cc1`, the MIC in the assay with Salmonella enteritidis [3] is over 50 µM; against Bacillus subtilis it was 1.5 µM; with Staphylococcus aureus [1] it was 12.5 µM; in the assay with Pseudomonas aeruginosa, over 50 µM. In assay [2], this compound gave an IC50 of 19 µM. Regarding `COC(=O)c1cc2cc(OCc3ccccc3)ccc2n1CCCCCCCCOC(=O)c1cc[n+](C)cc1`, the MIC with Salmonella enteritidis [3] was over 50 µM; with Bacillus subtilis it was 12.5 µM; in the assay on Staphylococcus aureus [1] it was 6.2 µM; in the assay with Pseudomonas aeruginosa it was over 50 µM. In assay [2], this compound registered an IC50 of 10 µM. Turning to `O=C(OCCCCCCn1ccc2cc([N+](=O)[O-])ccc21)c1cccnc1`, the IC50 in assay [2] was over 1000 µM.

For the compound `COC(=O)c1cc2ccccc2n1CCCCCCCOC(=O)c1ccc[n+](C)c1`, in assay [2], inhibition was half-maximal at 34 µM (IC50). On the same count and under the same terms, under `COC(=O)c1cc2cc(OCc3ccccc3)ccc2n1CCCCCCOC(=O)Cc1ccc([N+](C)(C)C)cc1` stands 12 µM; under `C[N+](C)(C)c1ccc(CC(=O)OCCCCCCCCn2ccc3ccccc32)cc1`, 63 µM. The compound `COC(=O)c1cc2ccccc2n1CCCCCCCCOC(=O)c1cc[n+](C)cc1` displayed an IC50 in assay [2] of 44 µM. The same measure, in the same setting: under `COC(=O)c1cc2cc(OCc3ccccc3)ccc2n1CCCCCCOC(=O)c1ccc[n+](C)c1` stands 37 µM; under `O=C(OCCCCn1ccc2cc([N+](=O)[O-])ccc21)c1cccnc1`, over 1000 µM. As for `C[n+]1cccc(C(=O)OCCOCCOCCn2ccc3cc(OCc4ccccc4)ccc32)c1`, the MIC in the assay on Bacillus subtilis and with Staphylococcus aureus [1] was over 50 µM throughout. Also, in assay [2], the IC50 was over 200 µM. For `O=C(OCCCCCCCCn1ccc2cc(O)ccc21)c1cccnc1`, in assay [2], the IC50 is over 200 µM. On the same count and under the same terms, under `O=C(OCCn1ccc2cc([N+](=O)[O-])ccc21)c1cccnc1` stands over 1000 µM; under `COC(=O)c1cc2ccccc2n1CCCCCCOC(=O)Cc1ccc([N+](C)(C)C)cc1`, 24 µM. Compound `CO[C@H]1/C=C/O[C@@]2(C)Oc3c(C)c(O)c4c(O)c(c(/C=N/N5CCN(C)CC5)c(O)c4c3C2=O)NC(=O)/C(C)=C\C=C\[C@H](C)[C@H](O)[C@@H](C)[C@@H](O)[C@@H](C)[C@H](OC(C)=O)[C@@H]1C` [RIFAMPIN] had an MIC in the assay with Bacillus subtilis of 1 µM (≈ 0.823 µg/mL). The IC50 in assay [2] is over 1 µM. As for `COc1cccc(OC)c1C(=O)N[C@@H]1C(=O)N2[C@@H]1SC(C)(C)[C@@H]2C(=O)O`, the MIC came to 32 µM (≈ 12.2 µg/mL) against Staphylococcus aureus [4], 32 µM (≈ 12.2 µg/mL) against Staphylococcus aureus [5], 1 µM (≈ 0.38 µg/mL) in the assay on Staphylococcus aureus [1] and 32 µM (≈ 12.2 µg/mL) against Staphylococcus aureus [6]. Further, the IC50 in assay [2] is over 1 µM. In the case of `C[n+]1cccc(C(=O)OCCCCn2ccc3cc([N+](=O)[O-])ccc32)c1`, the IC50 in assay [2] was over 1000 µM. Same read-out and setting: under `C[N+](C)(C)c1ccc(CC(=O)OCCCCCCCCCn2ccc3ccccc32)cc1` stands 54 µM. As to `C[N+](C)(C)c1ccc(CC(=O)OCCCCCCCCn2ccc3cc(OCc4ccccc4)ccc32)cc1`, the MIC is over 50 µM in the assay on Salmonella enteritidis [3], 1.5 µM against Bacillus subtilis, 3.1 µM in the assay with Staphylococcus aureus [1] and over 50 µM in the assay on Pseudomonas aeruginosa. The IC50 in [2] turned out to be 20 µM. Turning to `O=C(OCCCn1ccc2cc([N+](=O)[O-])ccc21)c1cccnc1`, in assay [2], the IC50 was over 1000 µM. Turning to `C[n+]1cccc(C(=O)OCCCCCCCCn2ccc3cc(OCc4ccccc4)ccc32)c1`, the MIC in the assay on Salmonella enteritidis [3] stood at 50 µM; with Staphylococcus aureus [4], 6.2 µM; in the assay on Staphylococcus aureus [5], 12.5 µM; in the assay with Bacillus subtilis, 6.2 µM; in the assay on Staphylococcus aureus [1], 1.5 µM; against Staphylococcus aureus [6], 3.1 µM. This compound registered an MIC in the assay on Pseudomonas aeruginosa of 50 µM. For the compound `C[N+](C)(C)c1ccc(CC(=O)OCCCCCn2ccc3cc(OCc4ccccc4)ccc32)cc1`, the half-inhibitory concentration (IC50) in assay [2] was 60 µM.

`C[n+]1cccc(C(=O)OCCCCCCn2ccc3cc(OCc4ccccc4)ccc32)c1` gave an IC50 in [2] of 29 µM. Turning to `O=C(OCCCCCCCn1ccc2cc([N+](=O)[O-])ccc21)c1cccnc1`, in assay [2], the IC50 was over 1000 µM.

As for `COC(=O)c1cc2cc(OCc3ccccc3)ccc2n1CCCCCCCOC(=O)c1ccc[n+](C)c1`, the MIC in the assay on Salmonella enteritidis [3] was over 50 µM; in the assay with Bacillus subtilis it was 6.2 µM; with Staphylococcus aureus [1], 3.1 µM; against Pseudomonas aeruginosa, over 50 µM. The compound further displayed an IC50 in assay [2] of 18 µM. GENTAMICIN yielded an MIC against Pseudomonas aeruginosa of 2 µM.

Regarding `C[n+]1cccc(C(=O)OCCCn2ccc3cc([N+](=O)[O-])ccc32)c1`, the IC50 in [2] was over 1000 µM. Still for that read-out and setting: the result for `COC(=O)c1cc2cc(OCc3ccccc3)ccc2n1CCCCCCCCOC(=O)Cc1ccc([N+](C)(C)C)cc1` reads 20 µM. Still for that read-out and setting: under `C[N+](C)(C)c1ccc(CC(=O)OCCCCCCn2ccc3cc(OCc4ccccc4)ccc32)cc1` stands 69 µM. Regarding `COc1cc(Cc2cnc(N)nc2N)cc(OC)c1OC` [TRIMETHOPRIM], in the assay on Salmonella enteritidis [7], the MIC was 0.5 µM (≈ 0.145 µg/mL). The same compound showed an IC50 in [2] of over 1 µM. `COC(=O)c1cc2cc(OCc3ccccc3)ccc2n1CCCCCCCCCOC(=O)c1ccc[n+](C)c1` had an IC50 in assay [2] of 27 µM. Still for that read-out and setting: under `O=C(OCCCCCn1ccc2cc([N+](=O)[O-])ccc21)c1cccnc1` stands over 1000 µM; under `C[N+](C)(C)c1ccc(CC(=O)OCCCCCCCCCn2ccc3cc([N+](=O)[O-])ccc32)cc1`, 24 µM; under `C[n+]1cccc(C(=O)OCCCCCn2ccc3cc([N+](=O)[O-])ccc32)c1`, 1000 µM. Same read-out and setting: under `C[n+]1cccc(C(=O)OCCCCCCCCCn2ccc3ccccc32)c1` stands 48 µM. The same measure, in the same setting: the result for `C[N+](C)(C)c1ccc(CC(=O)OCCCCCn2ccc3cc([N+](=O)[O-])ccc32)cc1` reads 70 µM; that for `C[n+]1cccc(C(=O)OCCCCCn2ccc3cc(OCc4ccccc4)ccc32)c1`, 94 µM. In turn, `COC(=O)c1cc2ccccc2n1CCCCCCCCCOC(=O)c1ccc[n+](C)c1` displayed an IC50 in assay [2] of 34 µM. As to `COC(=O)c1cc2cc(OCc3ccccc3)ccc2n1CCCCCCCOC(=O)Cc1ccc([N+](C)(C)C)cc1`, the MIC in the assay with Salmonella enteritidis [3] is over 50 µM; in the assay on Staphylococcus aureus [4], 3.1 µM; against Staphylococcus aureus [5], 6.2 µM; against Bacillus subtilis, 1.5 µM; against Staphylococcus aureus [1], 1.5 µM; with Staphylococcus aureus [6], 3.1 µM. The compound also had an MIC with Pseudomonas aeruginosa of over 50 µM. Half-maximal inhibition in assay [2] (IC50) required 9 µM.

`C[N+](C)(C)c1ccc(CC(=O)OCCCCn2ccc3cc([N+](=O)[O-])ccc32)cc1` had an IC50 in assay [2] of 89 µM.
